pEC50, pKd: −log10 of the molar value. Active and inactive are the calls of the source. No cut-off for these calls is given here.
Columns and labels:
[1] = target: Sterol 14-alpha demethylase (Trypanosoma cruzi (strain CL Brener), UniProt Q7Z1V1); experiment: Binding affinity to Trypanosoma cruzi Y CYP51A expressed in Escherichia coli
Method in brief: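 Recombinant CYP51A from Y strain T. cruzi, expressed in E. coli and purified, titrated spectrally at 0.5 μM P450 in 5 cm path cuvettes with ligand over 0.1–1 μM. Type of absorbance change in difference spectra Δ(A430-A411) plotted against ligand concentration. Apparent Kd obtained by fitting to the Morrison quadratic tight-binding equation by nonlinear regression.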

[2] = test system: Trypanosoma cruzi; experiment: Antiparasitic activity against GFP-expressing Trypanosoma cruzi Tulahuen amastigote formss infected in cardiomyocytes assessed as reduction in rate of parasite multiplication within infected cardiomyocytes measured at 72 hrs post infection by fluorescence microscopy; assay type: functional, organism-based
Method in brief: (§1)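 GFP-expressing trypomastigotes (Tulahuen or Y strain) infect cardiomyocyte monolayers at 10 parasites per cell, in DMEM + 10% FBS. Unbound parasites are washed off. At 24 h of infection, inhibitors at 0.5–25 nM in DMSO/DMEM are added and cultured 48 h. Read-out is at 72 h post-infection as GFP fluorescence (RFU) after PBS wash; microscopy uses paraformaldehyde fixation, DAPI and phalloidin stain. Triplicate.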

[3] = target: Putative lanosterol 14-alpha-demethylase (Leishmania infantum, UniProt A2TEF2); experiment: Binding affinity to Leishmania infantum CYP51 expressed in Escherichia coli
Chain of Putative lanosterol 14-alpha-demethylase (A2TEF2 whole entry): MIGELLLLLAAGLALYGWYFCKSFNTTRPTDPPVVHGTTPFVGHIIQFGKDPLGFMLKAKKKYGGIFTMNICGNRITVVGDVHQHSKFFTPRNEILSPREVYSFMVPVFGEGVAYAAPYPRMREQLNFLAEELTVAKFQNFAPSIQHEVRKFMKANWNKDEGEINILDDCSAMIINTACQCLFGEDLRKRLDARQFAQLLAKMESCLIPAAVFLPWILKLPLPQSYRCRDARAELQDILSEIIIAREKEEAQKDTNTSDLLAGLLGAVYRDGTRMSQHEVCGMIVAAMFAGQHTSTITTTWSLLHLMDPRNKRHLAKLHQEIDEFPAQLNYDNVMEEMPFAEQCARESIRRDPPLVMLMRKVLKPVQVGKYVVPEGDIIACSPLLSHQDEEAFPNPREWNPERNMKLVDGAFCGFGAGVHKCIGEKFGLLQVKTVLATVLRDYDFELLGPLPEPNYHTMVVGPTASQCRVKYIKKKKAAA
Method in brief: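 Purified E. coli-expressed L. infantum CYP51 at 0.5 μM is titrated with ligand at 0.1–1 μM in 5 cm path cuvettes. Difference-spectrum absorbance change Δ(A430−A411) is plotted against ligand concentration. Apparent Kd comes from a Morrison (quadratic) tight-binding fit by nonlinear regression.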

[4] = test system: Trypanosoma cruzi; experiment: Antiparasitic activity against GFP-expressing Trypanosoma cruzi Y amastigote formss infected in cardiomyocytes assessed as reduction in rate of parasite multiplication within infected cardiomyocytes measured at 72 hrs post infection by fluorescence microscopy; assay type: functional, organism-based; method in brief: as §1
[5] = Drug uptake in BALB/c mouse liver at 25 mg/kg, po via gavage measured after 4 hrs post dose by […]; assay type: ADME, organism-based; settings: read-out: Drug uptake
Method in brief: (§2)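 BALB/c mice get a single oral gavage dose of 25 mg/kg; tissues are collected 4 h post-dose. About 100 mg tissue is diluted 5-fold in PBS and homogenized. Homogenate is extracted as for plasma (ketoconazole internal standard, acetonitrile extraction) and quantified by HPLC-UV at 291 nm, 0.1 μM detection limit, n=2.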

[6] = Drug uptake in BALB/c mouse blood at 25 mg/kg, po via gavage measured after 4 hrs post dose by […]; assay type: ADME, organism-based; settings: read-out: Drug uptake; method in brief: as §2
[7] = Hepatic clearance in CD1 mouse liver microsomes at 1 uM preincubated for 5 mins followed by NADPH addition and measured after 45 mins by LC/MS/MS analysis; assay type: ADME, microsome
[8] = Drug uptake in BALB/c mouse heart at 25 mg/kg, po via gavage measured after 4 hrs post dose by […]; assay type: ADME, organism-based; settings: read-out: Drug uptake; method in brief: as §2
[9] = Drug uptake in BALB/c mouse spleen at 25 mg/kg, po via gavage measured after 4 hrs post dose by […]; assay type: ADME, organism-based; settings: read-out: Drug uptake; method in brief: as §2
[10] = Drug uptake in BALB/c mouse lungs at 25 mg/kg, po via gavage measured after 4 hrs post dose by […]; assay type: ADME, organism-based, Lung; settings: read-out: Drug uptake; method in brief: as §2
[11] = Half life in CD1 mouse liver microsomes at 1 uM preincubated for 5 mins followed by NADPH addition and measured by LC/MS/MS analysis; assay type: ADME, microsome; settings: mouse, microsomes, 1 µM
[12] = Intrinsic clearance in human liver microsomes at 1 uM preincubated for 5 mins followed by NADPH addition and measured after 45 mins by LC/MS/MS analysis; assay type: ADME, microsome; settings: read-out: CLH
[13] = Hepatic clearance in Sprague-Dawley rat liver microsomes at 1 uM preincubated for 5 mins followed by NADPH addition and measured after 45 mins by LC/MS/MS analysis; assay type: ADME, microsome
Method in brief: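 Pooled liver microsomes at 0.5 mg/mL: human (mixed gender), male Sprague-Dawley rat, or male CD-1 mouse, with test compound at 1 μM, triplicate. In vitro t1/2 is scaled to CLint (45 mg microsomes/g liver; 45 g liver/kg scaling factor). CLhep uses well-stirred model with hepatic blood flow 21 (human), 70 (rat), 90 (mouse) mL/min/kg.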

[14] = Hepatic clearance in human liver microsomes at 1 uM preincubated for 5 mins followed by NADPH addition and measured after 45 mins by LC/MS/MS analysis; assay type: ADME, microsome
[15] = Intrinsic clearance in CD1 mouse liver microsomes at 1 uM preincubated for 5 mins followed by NADPH addition and measured after 45 mins by LC/MS/MS analysis; assay type: ADME, microsome; settings: read-out: CLH
[16] = Maximum plasma concentration in BALB/c mouse at 25 mg/kg, po via gavage by […]; assay type: ADME, organism-based; set-up: dose 25 mg/kg, route oral
Method in brief: (§3)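 Single oral gavage dose of 25 mg/kg in BALB/c mice; blood sampled at 1, 2, 4, 6, 10, 16, 24 h. Plasma is diluted in PBS with ketoconazole internal standard, extracted with 80% acetonitrile, dried and redissolved. Analysed by reversed-phase HPLC with UV at 291/250 nm, 0.1 μM detection limit. Lifetime is time until undetectable.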

[17] = Half life in human liver microsomes at 1 uM preincubated for 5 mins followed by NADPH addition and measured by LC/MS/MS analysis; assay type: ADME, microsome; settings: microsomes, 1 µM
[18] = Drug uptake in BALB/c mouse brain at 25 mg/kg, po via gavage measured after 4 hrs post dose by […]; assay type: ADME, organism-based; settings: read-out: Drug uptake; method in brief: as §2
[19] = Half life in Sprague-Dawley rat liver microsomes at 1 uM preincubated for 5 mins followed by NADPH addition and measured by LC/MS/MS analysis; assay type: ADME, microsome; settings: microsomes, 1 µM
[20] = Intrinsic clearance in Sprague-Dawley rat liver microsomes at 1 uM preincubated for 5 mins followed by NADPH addition and measured after 45 mins by LC/MS/MS analysis; assay type: ADME, microsome; settings: read-out: CLH
[21] = Plasma concentration in BALB/c mouse assessed as time until the compound becomes undetectable at 25 mg/kg, po via gavage […]; assay type: ADME, organism-based; settings: in vivo; method in brief: as §3
[22] = Lipophilicity, log P of the compound; assay type: physicochemical; settings: octanol/water
[23] = target: Putative lanosterol 14-alpha-demethylase (Leishmania infantum) (UniProt A2TEF2); experiment: Inhibition of Leishmania infantum CYP51 expressed in Escherichia coli using [3-3H]-obtusifoliol as substrate after 60 mins by LC-MS analysis
Chain of Putative lanosterol 14-alpha-demethylase (Leishmania infantum) (A2TEF2 1-480): as the sequence (A2TEF2 whole entry) above
Method in brief: (§4)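 Reconstituted reaction: 1 μM purified CYP51, 2 μM T. brucei NADPH-P450 reductase, 100 μM dilauroylphosphatidylcholine, isocitrate dehydrogenase/isocitrate regeneration, 50 mM K phosphate pH 7.2, 10% glycerol. [3-3H]sterol substrate at 50 μM final (eburicol for T. cruzi; obtusifoliol for T. brucei and L. infantum) with inhibitor at 1.1 μM final. Preincubate 60 s at 37 °C, start with 100 μM NADPH, run 60 min, EtOAc extraction. Gives % inhibition of 14α-demethylation, triplicate, mean ± SD.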

[24] = target: Lanosterol 14-alpha-demethylase (Trypanosoma brucei brucei (strain 927/4 GUTat10.1)) (UniProt Q385E8); experiment: Inhibition of Trypanosoma brucei […] CYP51 expressed in Escherichia coli using [3-3H]-obtusifoliol as substrate after 60 mins by LC-MS analysis; method in brief: as §4
Chain of Lanosterol 14-alpha-demethylase (Trypanosoma brucei brucei (strain 927/4 GUTat10.1)) (Q385E8 1-481): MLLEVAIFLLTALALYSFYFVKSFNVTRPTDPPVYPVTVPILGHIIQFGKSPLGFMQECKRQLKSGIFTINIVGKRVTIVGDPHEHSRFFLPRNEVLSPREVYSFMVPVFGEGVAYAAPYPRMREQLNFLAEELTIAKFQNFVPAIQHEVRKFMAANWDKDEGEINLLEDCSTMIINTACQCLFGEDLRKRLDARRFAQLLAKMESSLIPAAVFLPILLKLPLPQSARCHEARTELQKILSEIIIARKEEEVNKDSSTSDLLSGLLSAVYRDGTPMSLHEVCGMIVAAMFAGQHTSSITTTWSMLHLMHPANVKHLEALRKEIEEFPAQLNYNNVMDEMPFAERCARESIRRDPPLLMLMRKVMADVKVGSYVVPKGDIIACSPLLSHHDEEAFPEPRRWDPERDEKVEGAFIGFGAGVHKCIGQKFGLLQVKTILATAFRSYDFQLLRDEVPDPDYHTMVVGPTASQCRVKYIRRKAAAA

[25] = target: Sterol 14-alpha demethylase (Trypanosoma cruzi (strain CL Brener)) (UniProt Q7Z1V1); experiment: Inhibition of Trypanosoma cruzi Y CYP51 expressed in Escherichia coli using [3-3H]-eburicol as substrate after 60 mins by LC-MS analysis; method in brief: as §4
Chain of Sterol 14-alpha demethylase (Trypanosoma cruzi (strain CL Brener)) (Q7Z1V1 whole entry, looked up): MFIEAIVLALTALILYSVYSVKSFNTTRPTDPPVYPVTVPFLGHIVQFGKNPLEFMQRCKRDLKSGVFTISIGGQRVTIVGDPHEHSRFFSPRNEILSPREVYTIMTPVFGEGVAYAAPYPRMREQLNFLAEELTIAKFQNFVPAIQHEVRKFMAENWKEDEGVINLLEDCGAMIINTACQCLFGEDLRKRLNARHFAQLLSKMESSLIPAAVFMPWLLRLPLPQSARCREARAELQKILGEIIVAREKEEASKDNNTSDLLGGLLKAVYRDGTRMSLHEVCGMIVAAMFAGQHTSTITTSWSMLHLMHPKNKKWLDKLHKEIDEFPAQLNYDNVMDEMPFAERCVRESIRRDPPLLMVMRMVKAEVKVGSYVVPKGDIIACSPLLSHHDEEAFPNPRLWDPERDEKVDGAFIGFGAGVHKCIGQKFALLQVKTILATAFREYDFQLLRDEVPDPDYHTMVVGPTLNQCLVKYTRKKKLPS

Chain of Sterol 14-alpha demethylase (Q7Z1V1 whole entry): as the sequence (Q7Z1V1 whole entry, looked up) above

SMILES | concentration at 4 h [5] [µM] | concentration at 4 h [6] [µM] | CLhep predicted at 1 µM [7] [mL/min/kg] | concentration at 4 h [8] [µM] | concentration at 4 h [9] [µM] | concentration at 4 h [10] [µM] | t1/2 [11] [min] | CLint scaled at 1 µM [12] [mL/min/kg] | CLhep predicted at 1 µM [13] [mL/min/kg] | CLhep predicted at 1 µM [14] [mL/min/kg] | CLint scaled at 1 µM [15] [mL/min/kg] | Cmax [16] [µM] | t1/2 [17] [min] | concentration at 4 h [18] [µM] | t1/2 [19] [min] | CLint scaled at 1 µM [20] [mL/min/kg] | Time [21] [h] | logP [22] | other results
O=C(N[C@@H](Cn1ccnc1)c1ccc(Cl)cc1Cl)c1ccc(-c2nnc(-c3ccccc3)o2)cc1 | – | – | – | – | – | – | – | – | – | – | – | – | – | – | – | – | – | – | pKd [1]: 8.08; pEC50 [2]: 8.89; pKd [3]: 8.70; pEC50 [4]: 8.40
O=C(N[C@@H](Cn1ccnc1)c1ccc(Cl)cc1Cl)c1ccc(-c2nnc(-c3ccc(OCC(F)(F)F)cc3F)o2)cc1 | 32 | 3 | – | 6 | 6 | 38 | – | – | – | – | – | 7 | – | 0.15 | 48 | – | 6 | – | inhibition [23]: Active; inhibition [24]: Active; inhibition [25]: Active
O=C(N[C@@H](Cn1ccnc1)c1ccc(-c2ccc(F)cc2)cc1F)c1ccc(-c2nnc(-c3ccccc3)o2)cc1 | 34 | 22 | 55.6 | 16 | 21 | 74 | 38 | 29.9 | 14.2 | 12.3 | 145 | 24 | 42 | 1 | 158 | 17.7 | – | 5.44 | pKd [1]: 8.17; pEC50 [2]: 9.00; pKd [3]: 8.08; pEC50 [4]: 8.82

The next lines start with results.

concentration at 4 h [5] [µM] | concentration at 4 h [6] [µM] | CLhep predicted at 1 µM [7] [mL/min/kg] | concentration at 4 h [8] [µM] | concentration at 4 h [9] [µM] | concentration at 4 h [10] [µM] | t1/2 [11] [min] | CLint scaled at 1 µM [12] [mL/min/kg] | CLhep predicted at 1 µM [13] [mL/min/kg] | CLhep predicted at 1 µM [14] [mL/min/kg] | CLint scaled at 1 µM [15] [mL/min/kg] | Cmax [16] [µM] | t1/2 [17] [min] | concentration at 4 h [18] [µM] | t1/2 [19] [min] | CLint scaled at 1 µM [20] [mL/min/kg] | Time [21] [h] | logP [22] | SMILES | other results
20 | 12 | 35.9 | 3 | 6 | 18 | 91 | 13.9 | 23.6 | 8.35 | 59.8 | 13 | 90 | 0.2 | 79 | 35.5 | 16 | – | O=C(N[C@@H](Cn1ccnc1)c1ccc(-c2ccc(F)cc2)cc1Cl)c1ccc(-c2nnc(-c3ccccc3)o2)cc1 | –
3 | 1 | 48.4 | 0.1 | 2 | 0.6 | 52 | 22.3 | 20.8 | 10.8 | 105 | 5 | 56 | 0.1 | 95 | 29.7 | 10 | 4.93 | O=C(N[C@@H](Cn1ccnc1)c1ccc(-c2ccc(F)cc2)cc1Cl)c1ccc(-c2nnc(-c3ccccn3)o2)cc1 | –
17 | 4 | 63.9 | 3 | 3 | 26 | 25 | 21.2 | 45.6 | 10.6 | 220 | 15 | 58 | 0.2 | 22 | 131 | < 16 | – | [2H]c1c([2H])c([2H])c(-c2ccc([C@H](Cn3ccnc3)NC(=O)c3ccc(-c4nnc(-c5ccccc5)o4)cc3)c(Cl)c2)c([2H])c1[2H] | –
– | – | – | – | – | – | – | – | – | – | – | – | – | – | – | – | – | 4.93 | O=C(N[C@@H](Cn1ccnc1)c1cnc(-c2ccc(F)cc2)cc1Cl)c1ccc(-c2nnc(-c3ccccc3)o2)cc1 | –
